# Screening data from PubChem.
# T cell HTS = T cell immune modulation candidate. 2C CD8+ T cell-vesicle binding, flow cytometry; hits give low values. 330,000 compounds, 0.068% hits. AID 2052. response (vesicle binding), % at 7 µM;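 active = response, share of CD8 T cells binding vesicles, and their 90th percentile fluorescence all below set limits, cut at about 80% in these data, passing the limit was not always enough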;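 note: values below 100% mean blocked vesicle binding to the CD8+ T cells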
#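 incubation = binding step 1.5 h, 37 °C, antibody labelling 20 min, ice | test system = 2C mouse CD8+ T cells | read-out basis = percent CD8+ FL2 mean versus row control | controls = Peptide-free naked vesicles (low) and QL9 vesicles with 0.7% DMSO vehicle (high) | detection = flow cytometry of vesicle-bound cells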
# pCIP destab = lowers stability of the mouse p/CIP coactivator protein | F442A p/CIP-EGFP cells, EGFP fluorescence, 16 h | decrease of EGFP signal, % at 10 µM | 290,000 compounds, 0.01% hits | AID 1984;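 active = EGFP signal decrease of at least 30% at 10 µM or well 3 SD below plate mean, unless failing retest; inactive = the rest, including hits failing retest or dose response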
# CHT inh = inhibits the human high affinity choline transporter | B-score at 10 µM | CHT-expressing cells, membrane potential dye, choline response; hits give low values | 310,000 compounds, 0.86% hits | Q9GZV3;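 active = B-score over 3 SD under the library average, and starting fluorescence ratio not unusually high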;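 note: choline stimulus applied at its EC90 after an EC20 pre-addition; B-score computed on integrated fluorescence ratio after choline addition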
# GPR7 antagonist = human neuropeptides B/W receptor 1 antagonism; P48145; GPR7-expressing cells, fluorescence antagonist assay; inhibition, % at 4.4 µM; 290,000 compounds, 1.1% hits; in the data active = inhibition above about 16%, passing the limit was not always enough;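 note: cells stimulated with the agonist NPW; 0% = agonist with vehicle and 100% = vehicle without agonist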
# Target sequence (P48145 whole entry, looked up): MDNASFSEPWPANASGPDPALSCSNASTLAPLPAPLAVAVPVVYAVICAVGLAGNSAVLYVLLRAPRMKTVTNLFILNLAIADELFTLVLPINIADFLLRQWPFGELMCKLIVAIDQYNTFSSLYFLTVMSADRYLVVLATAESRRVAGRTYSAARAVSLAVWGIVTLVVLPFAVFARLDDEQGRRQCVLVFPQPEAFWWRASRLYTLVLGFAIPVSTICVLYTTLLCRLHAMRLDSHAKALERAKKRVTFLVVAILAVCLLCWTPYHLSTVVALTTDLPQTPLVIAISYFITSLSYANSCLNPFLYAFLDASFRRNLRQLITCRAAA
# CHT PAM = allosteric activators of human choline transporter CHT. CHT-expressing cells, membrane potential dye, choline EC20; hits give high values; LV-AA mutant CHT in HEK293 cells. B-score at 10 µM. 310,000 compounds, 0.49% hits. AID 488977;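 active = initial fluorescence not abnormally high and integrated response B-score, plate-corrected, over 3 SD above library mean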
# DSG3 Ab inh = inhibitors of pemphigus antibody binding to human desmoglein-3 | AID 588358 | DSG3-coupled beads, scFv-anti-DSG3-GFP binding, flow cytometry; hits give low values | P32926 | binding (percent of control), % at 10 µM | 310,000 compounds, 0.48% hits;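 active = binding more than 3 SD below its plate's average and above zero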;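 note: hits lower antibody fragment binding to DSG3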
# * marks the source's active call; other numbers are inactive results; i = inactive; · = not tested or not shown. Compounds with a hit are over-represented: about 2.3% of the library has one in this group of screens.
SMILES,T cell HTS,pCIP destab,CHT inh,GPR7 antagonist,CHT PAM,DSG3 Ab inh
COc1ccc(C(=O)NCCCN2CCCC2=O)cc1S(=O)(=O)N1CCOCC1,·,·,·,·,·,95.1
CC(C)C[C@@H](CN)NC(=O)c1nc[nH]c1C(=O)N[C@@H](CC(C)C)C(=O)CNC[C@H](C)NC(=O)c1nc[nH]c1C(=O)N[C@@H](CC(C)C)C(=O)O,·,·,·,·,·,110.6
COc1cc2c(c(OC)c1OC)-c1ccc(NCc3ccccc3)c(=O)cc1C(NC(C)=O)CC2 (centres undefined),·,·,·,·,·,106.0
O=C(NCCCN1CCCC1=O)C(=O)NCC1OCCN1S(=O)(=O)c1cc(F)ccc1F (centres undefined),·,·,·,·,·,100.9
O=C(O)c1cccc2cccc(-c3c4ccc(=O)c(O)c-4oc4c(O)c(O)ccc34)c12,·,·,·,·,·,13.4*
CN1Cc2sc(NC(=S)NC(=O)c3ccccc3)c(C#N)c2CC1(C)C,467.9,-28.0,i,-10.7,i,105.4
O=C(CS(=O)(=O)c1ccccc1)Nc1ccc(Br)cn1,529.1,-5.2,i,2.4,i,58.6*
Cc1ccc(NC(=O)CN(C)C(=O)COC(=O)CNS(=O)(=O)c2ccc(F)c(F)c2F)cc1,404.1,·,i,·,i,103.4
CC(C)CC(NC(=O)C1CCC(C)CC1)C(=O)NCc1cccnc1 (centres undefined),469.4,-12.7,i,-3.2,i,90.0
CCOC(=O)c1c(C)n(C)c2ccc(O)c(CN3CCCCC3)c12,160.1,-15.5,-13.3*,-1.9,i,106.5
C=C(C)C(=O)Nc1cccc(C2=NOC3(C2)C[C@@H](C(N)=O)N(C(=O)c2ccc(OC)cc2)C3)c1 (some centres undefined),634.3,0.0,i,·,i,68.6*
O=c1oc(-c2cccs2)nc2c1cnn2-c1ccccc1,306.2,-9.2,i,-2.3,i,86.0*
CC(C)Cc1nc2oc3c(NCC(C)O)ncnc3c2c2c1CCCC2 (centres undefined),182.0,-3.6,-7.58*,-17.7,i,·
COC(=O)N(C)C[C@@H]1OCc2cnnn2CCCC(=O)N([C@@H](C)CO)C[C@H]1C,·,·,·,·,·,101.7
Fc1ccc(NC(=S)NC2CCN(Cc3ccccc3)CC2)cc1,368.3,2.1,i,3.7,i,94.3
CCOC(=O)c1oc2ccc(OC)cc2c1NC(=O)CN1CCN(C)CC1,216.8,0.1,i,-4.5,i,·
CC(=O)Nc1cc2c3c(cccc3c1)-c1ccccc1-2,·,·,·,·,·,98.4
CCC(=O)NC(=S)NNC(=O)c1ccc(OC)cc1,321.5,-8.5,i,-6.8,i,99.4
COc1ccc(-c2noc(CCC(=O)NCCCN3CCC(Cc4ccccc4)CC3)n2)cc1,189.4,2.9,i,28.9*,i,·
CC(CCc1ccccc1)NC(=O)c1nnc(Cc2ccc(Cl)cc2)o1 (centres undefined),0.0,-5.0,i,-8.4,i,-13.4*
COc1ccc(C2=Nc3ccccc3C2(O)CCN2C(=O)c3ccccc3C2=O)cc1 (centres undefined),·,·,·,·,·,106.7
COc1ccc(-c2ccc(=O)n(Cc3cccc([N+](=O)[O-])c3)n2)cc1,161.2,-5.3,i,39.2*,i,101.3
COC(=O)c1cc(C)nc2c1C(=O)C(=O)C=C2N1CCOCC1,238.9,4.2,i,-25.4,i,231.7
Cc1cnc(NS(=O)(=O)c2ccccc2)c(C)n1,252.7,-5.2,i,-12.0,i,66.3*
O=C(CN1CCC(n2nnc3cc(C(F)(F)F)ccc32)CC1)N1CCc2ccccc21,510.0,-6.7,i,-13.7,i,81.8*
SMILES,T cell HTS,pCIP destab,CHT inh,GPR7 antagonist,CHT PAM,DSG3 Ab inh
CCN(CC)CCNC(=O)c1ccc(NC(=O)c2ccc(C(=O)c3ccccc3)cc2)cc1,75.6*,·,i,·,i,107.3
COCc1cc(C)n(CC(=O)Nc2ccc(Cl)cc2Cl)c(=O)c1C#N,159.4,-6.5,i,-4.3,i,-3.1*
CCN(CC)CC(=O)Nc1ccc(/C(C)=N/NC2=NCCN2)cc1,211.4,-4.7,i,-6.9,i,111.4
COC(=O)C1CCN(CC(=O)Nc2cc(Cl)ccc2OC)CC1,359.5,8.5,-9.68*,-3.3,i,·
CCN(CCCNS(=O)(=O)c1ccc2c(c1)oc(=O)n2C)c1cccc(C)c1,135.4,-12.1,i,17.5*,i,109.8
COc1ccc(-n2c(=O)cc(N3CCN(Cc4ccccc4)CC3)[nH]c2=O)cc1,385.4,7.4,i,17.9*,i,99.4
CCCCC/C(=N\NC(=O)Nc1ccccc1)c1ccccc1,519.0,7.4,i,-20.6,i,-11.9*
